No end group written: not given here. Where only a bound is given, the exact number is not on record here.

Data set [1] deals with bacteria. The settings on record: cited from earlier work.
The test system of data set [2] is L. monocytogenes ATCC 19115. The experiment in a line: Bacterial agglutination assay. It is filed as cell-based, Listeria monocytogenes. As to conditions: for peptide concentration at which the bacteria were agglutinated: 0–20 μM peptide, 50% MHB pH 7.4, 6 h, OD600. The method in brief: (§1)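 Mid-log bacteria (LB for E. coli, BHI for Listeria), washed, held at OD600 0.25 in 50% MHB pH 7.4. Mixed 9:1 with 10× peptide (50, 100, 200 μM stocks) or water in a cuvette; OD600 read over time. At 6 h, for 20 μM samples, supernatant and agglutinate resuspended in fresh 50% MHB were serially diluted and plated (37 °C; LB agar 15 h, BHI agar 20 h). Three trials; mean ± SD.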

Data set [3] relates to E. coli ATCC 25922. The experiment in a line: Bacterial agglutination assay. It is filed as cell-based, Escherichia coli. As to conditions: for peptide concentration at which the bacteria were agglutinated: 0–20 μM peptide, 50% MHB pH 7.4, 6 h, OD600. The method in brief:
as §1

Data set [4] can be described thus: Sedimentation velocity analytical ultracentrifugation. It is filed as physicochemical. As to conditions: lowest possible rotor speed (3000 rpm); white coat on the AUC cell.
Data set [5] concerns L. monocytogenes ATCC 19115. The experiment in a line: Antimicrobial activity assay. As to conditions: 20 μM peptide, AMA buffer (10 mM sodium phosphate, 1% TSB, pH 7.4), 1 h, 37 °C, colony counting; n = 3. It is filed as cell-based, Listeria monocytogenes. The method in brief:
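Strain grown overnight in BHI (37 °C, 16 h), subcultured 1:100 to OD600 ~0.6, washed twice in AMA buffer, set to OD600 0.5, then diluted 1:500. 9 parts culture to 1 part 10× peptide (200 μM stock) or water control; 1 h, 37 °C, 150 rpm. Tenfold dilutions plated on BHI agar, 20 h, 37 °C; 30–200-colony plates counted. Three trials, ≥2 peptide preparations; mean and standard deviation.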

Data set [6] deals with S. aureus ATCC 25923. The experiment in a line: Antimicrobial activity assay. It is filed as cell-based, Staphylococcus aureus. As to conditions: 20 μM peptide, AMA buffer (10 mM sodium phosphate, 1% TSB, pH 7.4), 1 h, 37 °C, colony counting; n = 3. The method in brief:
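Strain grown overnight in dextrose-free TSB (37 °C, 16 h), subcultured 1:100 to OD600 ~0.6, washed twice in AMA buffer, set to OD600 0.6, then diluted 1:100. 9 parts culture to 1 part 10× peptide (200 μM stock) or water control; 1 h, 37 °C, 150 rpm. Tenfold dilutions plated on TSB agar, 20 h, 37 °C; 30–200-colony plates counted. Three trials, ≥2 peptide preparations; mean and standard deviation.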

Data set [7] deals with E. coli ATCC 25922. The experiment in a line: Antimicrobial activity assay. It is filed as cell-based, Escherichia coli. As to conditions: 20 μM peptide, AMA buffer (10 mM sodium phosphate, 1% TSB, pH 7.4), 1 h, 37 °C, colony counting; n = 3. The gist of the method: (§2)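 Cells grown overnight in dextrose-free TSB (37 °C, 16 h), subcultured 1:100 to OD600 ~0.6, washed twice in AMA buffer, set to OD600 0.5, then diluted 1:250. 9 parts culture to 1 part 10× peptide (200 μM stock) or water control; 1 h, 37 °C, 150 rpm. Tenfold dilutions plated on TSB agar, 15 h, 37 °C; 30–200-colony plates counted. Three trials, ≥2 peptide preparations; mean and standard deviation.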

For data set [8], the system named is S. Typhimurium ATCC 14028. The data set can be described thus: Antimicrobial activity assay. It is filed as cell-based, Salmonella enterica serovar Typhimurium. As to conditions: 20 μM peptide, AMA buffer (10 mM sodium phosphate, 1% TSB, pH 7.4), 1 h, 37 °C, colony counting; n = 3. The method in brief: as §2
In data set [9] the target is HD6 F29A mutant, oxidized form (human). The data set can be described thus: AUC.
[10] abbreviates: 20 μM peptide, 6 h, mean ± SDM, n = 3.
Where [11] appears, read: 20 μM peptide, 6 h, bacterium not given.
Where [12] appears, read: 20 μM peptide, bacterial culture 10^8 CFU/mL in cuvette.

For the substance “ATCYCRTGRCATRESLSGVCEISGRLYRLCCR (also: bicyclic or more (positions not given here)) [HD5, reference compound]”, the “antibacterial activity in vitro” value in data set [1] is listed as “broad-spectrum antibacterial activity”.

In the case of “I25T (AFTCHCRRSCYSTEYSYGTCTVMGTNHRFCCL; disulfide (positions not given here); ends not checked; UniProt Q01524 69-100, looked up, variant I25T)”, the “peptide concentration at which the bacteria were agglutinated” value (shortened to “peptide concentration”) in [2] and in data set [3] was no less than 10 µM each time.

On to “V22T (AFTCHCRRSCYSTEYSYGTCTTMGINHRFCCL; disulfide (positions not given here); ends not checked; UniProt Q01524 69-100, looked up, variant V22T)”, for which the “peptide concentration” value in data set [2] and in data set [3] was no less than 10 µM throughout. Moreover, the “CFU/mL reduction of the supernatant, in words” value in [2] (setting [10]) and in data set [3] (setting [10]) was “smaller decrease in CFU/mL for the supernatant” in each case.

Take “AFTCHCRR-SCYSTEYSYGTCTVMGINHRFCCL (bicyclic or more) [HD6, Human α-defensin 6]”: the “time within which the peptide sedimented (rapid peptide aggregation)” value in data set [4] is no more than 15 min. Moreover, the antibacterial activity result in [5], in data set [6], in [7] and in data set [8] was “neither HD6 nor the mutants exhibit significant antibacterial activity” each time. The “CFU/mL of the resuspension following agitation” value in data set [2] (setting [11]) and in data set [3] (setting [11]) was “comparable to that of the untreated control” in each case. Besides, the “log reduction in CFU/mL of the supernatant relative to the bacteria-only control” value in data set [2] (setting [11]) and in [3] (setting [11]) was “ca. 1.3 fold log” each time. In addition, the “time for clumps to sediment to the bottom of the cuvette and clarify the medium” value in [2] (setting [12]) and in data set [3] (setting [12]) was roughly 2 h throughout. Moreover, the “time to bacterial clumping observed by the eye after mixing” value in data set [2] (setting [12]) and in [3] (setting [12]) was no more than 5 min each time. In data set [1], the “antibacterial activity in vitro” value is “negligible antibacterial activity”.

In data set [9], “HD6 F29A mutant, oxidized form (peptide)” showed a stoichiometry N of 2.

Turning to “H27W (AFTCHCRRSCYSTEYSYGTCTVMGINWRFCCL; disulfide (positions not given here); ends not checked; UniProt Q01524 69-100, looked up, variant H27W)”, the “peptide concentration” value in [2] and in [3] was no less than 10 µM each time.

Source of the values: publication PMC4183631 (Journal of the American Chemical Society, 2014).
